Measured values from ChEMBL document CHEMBL5724801, “EUbOPEN Chemogenomics Library - Multiplex” (2024).
Where “and” joins values, the source holds several entries; their conditions need not be identical. Identical values can stand only once.

System: HEK-293T
Experiment: Multiplex assay against HEK293T
Type: toxicity, cell-based
Settings: human
Summary of the method: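 Live cells were stained at seeding with Hoechst33342, BioTracker Green Microtubule Cytoskeleton Dye, MitoTracker Red and Annexin V Alexa Fluor 680. Following compound addition, they were imaged on a CQ1 microscope at 37°C and 5% CO2 and gated by CellPathfinder machine learning into Hoechst high-intensity objects or normal cells, with normal cells split into healthy, pyknosed or fragmented nuclei and pyknosed cells into mitotic or apoptotic. Tubulin, mitochondrial-mass and membrane-permeability phenotypes are per cents of healthy-nucleus cells.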

[1] = 12 h, 1 µM, compound concentration 1 uM
[2] = 12 h, 10 µM, compound concentration 10 uM
[3] = 24 h, 1 µM, compound concentration 1 uM
[4] = 24 h, 10 µM, compound concentration 10 uM
[5] = 48 h, 1 µM, compound concentration 1 uM
[6] = 48 h, 10 µM, compound concentration 10 uM

## C=CC(=O)Nc1cc(Nc2nccc(-n3cc(CN(C)C)c(-c4ccccc4)n3)n2)c(OC)cc1N1CCOCC1 [LAZERTINIB]
[1]
  Population Apoptotic (%): 14.72% and 15.96%
  Population Fragmented Nuclei (%): 1.35% and 8.26%
  Population Hoechst High Intensity Objects (%): 0.67% and 0%
  Population Membrane Permeable-Phenotype (%): 0.77% and 5.88%
  Population Mitochondria Different-Phenotype (%): 33.85% and 11.76%
  Population Mitotic Cells (%): 85.28% and 84.04%
  Population Normal (%): 99.33% and 100%
  Population Pyknosed Nuclei (%): 54.88% and 77.69%
  Population Tubulin-Different-Phenotype (%): 31.54% and 82.35%
  Total Cell Count: 299 and 121
[2]
  Population Apoptotic (%): 22.22% and 29.59%
  Population Fragmented Nuclei (%): 3.83% and 10%
  Population Healthy Nuclei (%): 22.97% and 8.33%
  Population Hoechst High Intensity Objects (%): 0.48% and 0%
  Population Membrane Permeable-Phenotype (%): 0%
  Population Mitochondria Different-Phenotype (%): 47.92% and 60%
  Population Mitotic Cells (%): 77.78% and 70.41%
  Population Normal (%): 99.52% and 100%
  Population Pyknosed Nuclei (%): 73.21% and 81.67%
  Population Tubulin-Different-Phenotype (%): 75% and 80%
  Total Cell Count: 210 and 120
[3]
  Population Apoptotic (%): 15.83% and 31.58%
  Population Fragmented Nuclei (%): 1.82% and 4.92%
  Population Hoechst High Intensity Objects (%): 0.45% and 0%
  Population Membrane Permeable-Phenotype (%): 3.41% and 4.76%
  Population Mitochondria Different-Phenotype (%): 36.18% and 52.38%
  Population Mitotic Cells (%): 84.17% and 68.42%
  Population Normal (%): 99.55% and 100%
  Population Pyknosed Nuclei (%): 31.59% and 77.87%
  Population Tubulin-Different-Phenotype (%): 50.85% and 47.62%
[4]
  Population Apoptotic (%): 46.43% and 51.06%
  Population Fragmented Nuclei (%): 3.95% and 6.25%
  Population Healthy Nuclei (%): 22.37% and 9.82%
  Population Hoechst High Intensity Objects (%): 1.3% and 0%
  Population Membrane Permeable-Phenotype (%): 1.96% and 0%
  Population Mitotic Cells (%): 53.57% and 48.94%
  Population Normal (%): 98.7% and 100%
  Population Pyknosed Nuclei (%): 73.68% and 83.93%
  Population Tubulin-Different-Phenotype (%): 100% and 54.55%
  Total Cell Count: 231 and 112
[5]
  Population Apoptotic (%): 12.5% and 24.32%
  Population Fragmented Nuclei (%): 3.16% and 5.04%
  Population Healthy Nuclei (%): 82.41% and 41.73%
  Population Hoechst High Intensity Objects (%): 0.11% and 1.42%
  Population Membrane Permeable-Phenotype (%): 7.11% and 0%
  Population Mitochondria Different-Phenotype (%): 43.78% and 63.79%
  Population Mitotic Cells (%): 87.5% and 75.68%
  Population Normal (%): 99.89% and 98.58%
[6]
  Population Apoptotic (%): 50% and 19.23%
  Population Fragmented Nuclei (%): 1.89% and 5.38%
  Population Healthy Nuclei (%): 64.67% and 34.62%
  Population Hoechst High Intensity Objects (%): 0%
  Population Membrane Permeable-Phenotype (%): 9.27% and 0%
  Population Mitochondria Different-Phenotype (%): 73.66% and 40%
  Population Mitotic Cells (%): 50% and 80.77%
  Population Normal (%): 100%
  Population Pyknosed Nuclei (%): 33.44% and 60%
  Total Cell Count: 317 and 130

## CC(=O)O[C@H]1C(=O)[C@@]2(C)[C@H]([C@H](OC(=O)c3ccccc3)[C@]3(O)C[C@H](OC(=O)[C@H](O)[C@@H](NC(=O)c4ccccc4)c4ccccc4)C(C)=C1C3(C)C)[C@]1(OC(C)=O)CO[C@@H]1C[C@@H]2O [PACLITAXEL]
[2]
  Population Apoptotic (%): 41% and 56%
  Population Fragmented Nuclei (%): 7% and 5%
  Population Healthy Nuclei (%): 74% and 64%
  Population Hoechst High Intensity Objects (%): 16% and 14%
  Population Membrane Permeable-Phenotype (%): 0%
  Population Mitochondria Different-Phenotype (%): 79% and 84%
  Population Mitotic Cells (%): 58% and 43%
  Population Normal (%): 83% and 85%
  Population Pyknosed Nuclei (%): 17% and 29%
  Population Tubulin-Different-Phenotype (%): 11% and 16%
[4]
  Population Apoptotic (%): 35% and 47%
  Population Fragmented Nuclei (%): 10% and 8%
  Population Healthy Nuclei (%): 70% and 73%
  Population Hoechst High Intensity Objects (%): 16% and 15%
  Population Membrane Permeable-Phenotype (%): 0%
  Population Mitochondria Different-Phenotype (%): 72% and 82%
  Population Mitotic Cells (%): 64% and 52%
  Population Normal (%): 83% and 84%
  Population Pyknosed Nuclei (%): 18% and 17%
  Population Tubulin-Different-Phenotype (%): 8% and 16%
[6]
  Population Apoptotic (%): 29% and 69%
  Population Fragmented Nuclei (%): 15% and 10%
  Population Healthy Nuclei (%): 68% and 70%
  Population Hoechst High Intensity Objects (%): 11%
  Population Membrane Permeable-Phenotype (%): 0%
  Population Mitochondria Different-Phenotype (%): 64% and 70%
  Population Mitotic Cells (%): 70% and 30%
  Population Normal (%): 88%
  Population Pyknosed Nuclei (%): 15% and 19%
  Population Tubulin-Different-Phenotype (%): 2% and 11%

## CC(=O)NCC(=O)N1[C@@H]2CC[C@H]1c1ccc(Nc3ncc(C(F)(F)F)c(NC4CCC4)n3)cc12 [PF-03814735]
[1]
  Population Apoptotic (%): 13.45% and 7.26%
  Population Fragmented Nuclei (%): 1.8% and 4%
  Population Hoechst High Intensity Objects (%): 0.36% and 0%
  Population Membrane Permeable-Phenotype (%): 0% and 5%
  Population Mitochondria Different-Phenotype (%): 42.86% and 15%
  Population Mitotic Cells (%): 86.55% and 92.74%
  Population Normal (%): 99.64% and 100%
  Population Pyknosed Nuclei (%): 42.81% and 82.67%
  Total Cell Count: 279 and 150
[2]
  Population Apoptotic (%): 22.73% and 21.78%
  Population Fragmented Nuclei (%): 2.61% and 0.88%
  Population Hoechst High Intensity Objects (%): 0.65% and 0%
  Population Membrane Permeable-Phenotype (%): 0%
  Population Mitochondria Different-Phenotype (%): 27.87% and 27.27%
  Population Mitotic Cells (%): 77.27% and 78.22%
  Population Normal (%): 99.35% and 100%
  Population Pyknosed Nuclei (%): 57.52% and 89.38%
  Population Tubulin-Different-Phenotype (%): 75.41% and 45.45%
  Total Cell Count: 154 and 113
[3]
  Population Apoptotic (%): 21.25% and 13.04%
  Population Fragmented Nuclei (%): 1.47% and 2.07%
  Population Healthy Nuclei (%): 75.07% and 34.48%
  Population Hoechst High Intensity Objects (%): 0%
  Population Membrane Permeable-Phenotype (%): 0.78% and 4%
  Population Mitochondria Different-Phenotype (%): 20.31% and 10%
  Population Mitotic Cells (%): 78.75% and 86.96%
  Population Normal (%): 100%
  Population Pyknosed Nuclei (%): 23.46% and 63.45%
  Total Cell Count: 341 and 145
[4]
  Population Apoptotic (%): 65.09% and 50.43%
  Population Fragmented Nuclei (%): 0.99% and 0.8%
  Population Hoechst High Intensity Objects (%): 0%
  Population Membrane Permeable-Phenotype (%): 0%
  Population Mitochondria Different-Phenotype (%): 90.53% and 33.33%
  Population Mitotic Cells (%): 34.91% and 49.57%
  Population Normal (%): 100%
  Population Pyknosed Nuclei (%): 52.22% and 92%
  Total Cell Count: 203 and 125
[5]
  Population Apoptotic (%): 15.15% and 12.5%
  Population Fragmented Nuclei (%): 5.66% and 2.01%
  Population Healthy Nuclei (%): 86.88% and 71.14%
  Population Hoechst High Intensity Objects (%): 0%
  Population Membrane Permeable-Phenotype (%): 3.65% and 1.89%
  Population Mitotic Cells (%): 84.85% and 87.5%
  Population Normal (%): 100%
  Total Cell Count: 442 and 149
[6]
  Population Apoptotic (%): 68.24% and 37.78%
  Population Fragmented Nuclei (%): 2.53% and 2.44%
  Population Healthy Nuclei (%): 61.6% and 24.39%
  Population Hoechst High Intensity Objects (%): 0%
  Population Membrane Permeable-Phenotype (%): 0.68% and 0%
  Population Mitochondria Different-Phenotype (%): 97.95% and 76.67%
  Population Mitotic Cells (%): 31.76% and 62.22%
  Population Normal (%): 100%
  Population Pyknosed Nuclei (%): 35.86% and 73.17%
  Total Cell Count: 237 and 123

## CCCN1CCC[C@@H]2Cc3n[nH]cc3C[C@H]21.Cl [QUINPIROLE HYDROCHLORIDE]
[1]
  Population Apoptotic (%): 32% and 63%
  Population Fragmented Nuclei (%): 6% and 4%
  Population Healthy Nuclei (%): 84% and 82%
  Population Hoechst High Intensity Objects (%): 6% and 3%
  Population Membrane Permeable-Phenotype (%): 0%
  Population Mitochondria Different-Phenotype (%): 37% and 67%
  Population Mitotic Cells (%): 67% and 36%
  Population Normal (%): 93% and 96%
  Population Pyknosed Nuclei (%): 9% and 12%
  Population Tubulin-Different-Phenotype (%): 22% and 26%
  Total Cell Count: 447 and 294
[2]
  Population Apoptotic (%): 55% and 46%
  Population Fragmented Nuclei (%): 11% and 5%
  Population Healthy Nuclei (%): 72% and 78%
  Population Hoechst High Intensity Objects (%): 9% and 5%
  Population Membrane Permeable-Phenotype (%): 0%
  Population Mitochondria Different-Phenotype (%): 53% and 69%
  Population Mitotic Cells (%): 44% and 53%
  Population Normal (%): 90% and 94%
  Population Pyknosed Nuclei (%): 15% and 16%
  Population Tubulin-Different-Phenotype (%): 40% and 26%
  Total Cell Count: 381 and 312
[3]
  Population Apoptotic (%): 30% and 29%
  Population Fragmented Nuclei (%): 12% and 8%
  Population Healthy Nuclei (%): 79% and 81%
  Population Hoechst High Intensity Objects (%): 3% and 2%
  Population Membrane Permeable-Phenotype (%): 0%
  Population Mitochondria Different-Phenotype (%): 17% and 37%
  Population Mitotic Cells (%): 70%
  Population Normal (%): 96% and 97%
  Population Pyknosed Nuclei (%): 8% and 9%
  Population Tubulin-Different-Phenotype (%): 14% and 16%
  Total Cell Count: 600 and 390
[4]
  Population Apoptotic (%): 45% and 43%
  Population Fragmented Nuclei (%): 10% and 7%
  Population Healthy Nuclei (%): 77% and 78%
  Population Hoechst High Intensity Objects (%): 4% and 2%
  Population Membrane Permeable-Phenotype (%): 0%
  Population Mitochondria Different-Phenotype (%): 38% and 43%
  Population Mitotic Cells (%): 54% and 56%
  Population Normal (%): 95% and 97%
  Population Pyknosed Nuclei (%): 11% and 13%
  Population Tubulin-Different-Phenotype (%): 27% and 13%
  Total Cell Count: 529 and 406
[5]
  Population Apoptotic (%): 21% and 33%
  Population Fragmented Nuclei (%): 16% and 11%
  Population Healthy Nuclei (%): 76% and 84%
  Population Hoechst High Intensity Objects (%): 1% and 2%
  Population Membrane Permeable-Phenotype (%): 1%
  Population Mitochondria Different-Phenotype (%): 9% and 19%
  Population Mitotic Cells (%): 78% and 66%
  Population Normal (%): 98%
  Population Pyknosed Nuclei (%): 6% and 4%
  Population Tubulin-Different-Phenotype (%): 10% and 8%
  Total Cell Count: 1105 and 649
[6]
  Population Apoptotic (%): 40% and 33%
  Population Fragmented Nuclei (%): 15% and 13%
  Population Healthy Nuclei (%): 78% and 80%
  Population Hoechst High Intensity Objects (%): 2% and 1%
  Population Membrane Permeable-Phenotype (%): 1% and 0%
  Population Mitochondria Different-Phenotype (%): 23% and 28%
  Population Mitotic Cells (%): 59% and 66%
  Population Normal (%): 97% and 98%
  Population Pyknosed Nuclei (%): 6%
  Population Tubulin-Different-Phenotype (%): 15% and 13%
  Total Cell Count: 772 and 654
